Measurements published in publication PMC3223964 (ACS chemical neuroscience, 2011).
Several values for one entry are separate records, joined by “and”; a condition that tells them apart may be missing. Equal entries are not always repeated.

What was measured:
Kir2.1 = target: T1, Kir2.1 (Homo sapiens, UniProt P63252); test: Tl+ flux assay, Kir2.1; type: cell-based
T1 sequence (P63252 1-427): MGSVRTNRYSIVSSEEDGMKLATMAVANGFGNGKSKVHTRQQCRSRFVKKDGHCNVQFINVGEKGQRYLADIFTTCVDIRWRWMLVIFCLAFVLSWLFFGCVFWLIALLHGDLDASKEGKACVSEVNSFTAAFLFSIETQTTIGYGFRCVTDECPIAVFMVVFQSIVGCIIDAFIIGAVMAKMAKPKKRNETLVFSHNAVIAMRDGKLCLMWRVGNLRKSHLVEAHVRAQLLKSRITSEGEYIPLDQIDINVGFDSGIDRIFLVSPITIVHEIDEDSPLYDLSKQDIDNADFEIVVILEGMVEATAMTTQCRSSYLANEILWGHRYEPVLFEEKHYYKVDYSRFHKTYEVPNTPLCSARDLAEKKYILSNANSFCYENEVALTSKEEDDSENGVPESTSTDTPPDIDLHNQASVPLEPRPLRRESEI

[1] = Snapshot in vivo PK study, plasma and brain levels after IP administration; conditions: 10 mg/kg
KCNQ5 = KCNQ5 (Homo sapiens, UniProt Q9NR82); test: Tl+ flux assay, KCNQ5; type: cell-based
KCNQ3 = KCNQ3 (Homo sapiens, UniProt O43525); test: Tl+ flux assay, KCNQ3; type: cell-based
[2] = tested on: 68 GPCRs, ion channels and transporters; test: Ricerca Lead Profiling Screen; type: binding; conditions: 10 μM
KCNQ2/KCNQ3 = KCNQ2/KCNQ3 (Homo sapiens, UniProt O43525+O43526); test: IonWorks automated electrophysiology, KCNQ2/KCNQ3; type: cell-based
Method in brief: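 KCNQ2/KCNQ3-expressing cells on IonWorks population patch clamp, perforated with 50 μg/mL amphotericin B, extracellular pH 7.4 and internal pH 7.2. The KCNQ2 voltage protocol was used: a 2000 ms depolarizing step, with steady-state current read at step end before and 3 min after compound. Wells needed >100 pA current and >30 MΩ seal. Dosing was 8 points, 3-fold from 30 μM, in quadruplicate.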

CYP1A2 = target: T2, CYP1A2 (Homo sapiens, UniProt P05177); test: CYP450 inhibition, CYP1A2; type: in vitro ADME
T2 sequence (P05177 1-516): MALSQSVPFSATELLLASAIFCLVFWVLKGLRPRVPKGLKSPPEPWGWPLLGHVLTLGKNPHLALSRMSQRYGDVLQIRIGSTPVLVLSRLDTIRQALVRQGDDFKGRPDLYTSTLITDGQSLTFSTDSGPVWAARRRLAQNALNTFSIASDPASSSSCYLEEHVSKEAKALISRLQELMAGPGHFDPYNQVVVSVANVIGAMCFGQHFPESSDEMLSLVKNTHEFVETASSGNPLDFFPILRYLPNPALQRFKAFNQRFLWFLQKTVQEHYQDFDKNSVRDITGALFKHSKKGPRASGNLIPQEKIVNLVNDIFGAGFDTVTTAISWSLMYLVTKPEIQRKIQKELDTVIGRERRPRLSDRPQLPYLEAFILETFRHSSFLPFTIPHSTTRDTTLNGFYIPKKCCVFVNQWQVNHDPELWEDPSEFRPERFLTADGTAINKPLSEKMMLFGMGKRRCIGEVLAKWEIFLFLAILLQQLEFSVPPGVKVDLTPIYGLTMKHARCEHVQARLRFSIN

KCNQ2 channels [3] = target: T3, KCNQ2 channels (Homo sapiens, UniProt O43526); test: Thallium-based fluorescence; type: cell-based; conditions: 10-point CRC
Method in brief: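 Thallium influx read with FluxOR dye. Cells were plated at 6500/well on poly-D-lysine, cultured overnight at 37 °C and 5% CO2, and dye-loaded 90 min at room temperature in the dark. Assay buffer was HBSS with 5.8 mM K+, with 20 min compound preincubation. Stimulus brought final K+ to 15.8 mM and Tl+ to 5 mM. Reading was at 1 Hz for 10 s baseline plus 110 s; ΔF/F0 over 120 s was normalized to activator and buffer controls.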

KCNQ4 [4] = target: T4, KCNQ4 (Homo sapiens, UniProt P56696); test: IonWorks automated electrophysiology, KCNQ4; type: cell-based; conditions: versus KCNQ2, IonWorks
KCNQ1 [5] = target: T5, KCNQ1 (Homo sapiens, UniProt P51787); test: Tl+ flux assay, KCNQ1; type: cell-based
KCNQ1/KCNE1 [6] = target: T6, KCNQ1/KCNE1 (Homo sapiens, UniProt P51787); test: Tl+ flux assay, KCNQ1/E1; type: cell-based
CYP3A4 = CYP3A4 (Homo sapiens, UniProt P08684); test: CYP450 inhibition, CYP3A4; type: in vitro ADME
CYP3A4, sequence (P08684 whole entry): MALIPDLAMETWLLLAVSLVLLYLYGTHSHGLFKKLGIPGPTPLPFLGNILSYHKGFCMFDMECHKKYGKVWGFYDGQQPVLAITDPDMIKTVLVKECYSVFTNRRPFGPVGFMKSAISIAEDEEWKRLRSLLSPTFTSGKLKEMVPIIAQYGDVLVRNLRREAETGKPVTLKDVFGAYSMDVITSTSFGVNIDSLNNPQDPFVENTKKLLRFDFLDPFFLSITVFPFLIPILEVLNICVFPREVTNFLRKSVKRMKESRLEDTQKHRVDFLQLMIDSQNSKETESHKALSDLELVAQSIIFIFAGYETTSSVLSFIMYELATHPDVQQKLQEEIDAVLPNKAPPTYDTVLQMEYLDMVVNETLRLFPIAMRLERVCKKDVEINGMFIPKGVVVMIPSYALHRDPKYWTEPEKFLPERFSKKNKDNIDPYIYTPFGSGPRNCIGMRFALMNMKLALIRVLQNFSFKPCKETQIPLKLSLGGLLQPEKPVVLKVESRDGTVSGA

KCNQ2 channels [7] = target: T3, KCNQ2 channels; test: IonWorks automated electrophysiology; type: cell-based; conditions: IW EC50, KCNQ2 (enhancement of KCNQ2 currents), -10 mV step potential
Method in brief: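 Perforated-patch population clamp (IonWorks Quattro) on CHO cells stably expressing KCNQ2. Cells were freshly detached and seeded at 7000 cells/well in HEPES/glucose saline at pH 7.4, then perforated with 50 μg/mL amphotericin B in KCl/K-gluconate internal solution at pH 7.2. Steady-state current at the end of a 2000 ms depolarizing step was read before and after 3 min compound, as % change per well. Dosing was 8 points, 3-fold from 30 μM, in quadruplicate. Conductance was current divided by driving force; ΔV1/2 came from the same cells.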

KCNQ1/KCNE1 [8] = target: T6, KCNQ1/KCNE1; test: IonWorks automated electrophysiology, KCNQ1/KCNE1; type: cell-based
Method in brief: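 KCNQ1/KCNE1 cells in IonWorks perforated patch (50 μg/mL amphotericin B) at pH 7.4 extracellular. The protocol was a 3000 ms depolarizing step to +40 mV, then a 500 ms hyperpolarizing step. Steady-state current at +40 mV was read before and after 3 min compound exposure. Concentration-response was 8 points, 3-fold from 30 μM, in quadruplicate; sampling was 0.625 kHz.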

CYP2C9 = CYP2C9 (Homo sapiens, UniProt P11712); test: CYP450 inhibition, CYP2C9; type: in vitro ADME
CYP2C9, sequence (P11712 whole entry): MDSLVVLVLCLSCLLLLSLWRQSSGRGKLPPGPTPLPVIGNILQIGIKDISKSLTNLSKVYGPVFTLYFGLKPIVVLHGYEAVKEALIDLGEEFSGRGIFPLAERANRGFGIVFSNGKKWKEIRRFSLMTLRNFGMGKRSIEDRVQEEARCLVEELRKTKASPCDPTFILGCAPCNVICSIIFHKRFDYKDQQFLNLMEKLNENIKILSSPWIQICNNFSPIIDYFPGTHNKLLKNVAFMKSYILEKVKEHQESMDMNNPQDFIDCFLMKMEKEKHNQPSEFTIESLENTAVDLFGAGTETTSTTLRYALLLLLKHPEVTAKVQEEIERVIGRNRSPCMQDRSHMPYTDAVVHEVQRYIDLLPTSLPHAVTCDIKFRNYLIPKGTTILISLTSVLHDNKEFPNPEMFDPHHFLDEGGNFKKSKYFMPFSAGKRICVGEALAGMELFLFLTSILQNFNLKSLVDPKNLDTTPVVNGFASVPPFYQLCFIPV

CYP2D6 = CYP2D6 (Homo sapiens, UniProt P10635); test: CYP450 inhibition, CYP2D6; type: in vitro ADME
CYP2D6, sequence (P10635 whole entry): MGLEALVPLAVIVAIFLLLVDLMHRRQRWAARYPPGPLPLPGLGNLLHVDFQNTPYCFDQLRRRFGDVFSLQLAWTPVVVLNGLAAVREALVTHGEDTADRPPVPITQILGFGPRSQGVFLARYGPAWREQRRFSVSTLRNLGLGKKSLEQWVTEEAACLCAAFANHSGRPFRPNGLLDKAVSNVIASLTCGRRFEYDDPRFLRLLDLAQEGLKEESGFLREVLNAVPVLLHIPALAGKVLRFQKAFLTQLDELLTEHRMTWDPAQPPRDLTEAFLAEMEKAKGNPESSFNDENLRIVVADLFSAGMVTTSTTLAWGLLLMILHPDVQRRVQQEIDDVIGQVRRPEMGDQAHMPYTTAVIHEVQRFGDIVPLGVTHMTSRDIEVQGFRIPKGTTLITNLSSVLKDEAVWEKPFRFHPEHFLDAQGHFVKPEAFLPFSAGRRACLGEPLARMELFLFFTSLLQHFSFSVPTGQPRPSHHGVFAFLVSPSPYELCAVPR

KCNQ1 [9] = target: T5, KCNQ1; test: IonWorks automated electrophysiology, KCNQ1; type: cell-based
Method in brief: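 KCNQ1 cells in IonWorks perforated-patch mode (50 μg/mL amphotericin B), with extracellular saline at pH 7.4. Cells were depolarized to +40 mV from the holding potential, and current was measured during the +40 mV step before and 3 min after compound. No liquid junction correction was applied; sampling was 0.625 kHz. EC50 came from 8-point, 3-fold dilutions from 30 μM, in quadruplicate.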

hERG = hERG (Homo sapiens, UniProt Q12809); test: IonWorks automated electrophysiology, hERG; type: cell-based
hERG, sequence (Q12809 whole entry): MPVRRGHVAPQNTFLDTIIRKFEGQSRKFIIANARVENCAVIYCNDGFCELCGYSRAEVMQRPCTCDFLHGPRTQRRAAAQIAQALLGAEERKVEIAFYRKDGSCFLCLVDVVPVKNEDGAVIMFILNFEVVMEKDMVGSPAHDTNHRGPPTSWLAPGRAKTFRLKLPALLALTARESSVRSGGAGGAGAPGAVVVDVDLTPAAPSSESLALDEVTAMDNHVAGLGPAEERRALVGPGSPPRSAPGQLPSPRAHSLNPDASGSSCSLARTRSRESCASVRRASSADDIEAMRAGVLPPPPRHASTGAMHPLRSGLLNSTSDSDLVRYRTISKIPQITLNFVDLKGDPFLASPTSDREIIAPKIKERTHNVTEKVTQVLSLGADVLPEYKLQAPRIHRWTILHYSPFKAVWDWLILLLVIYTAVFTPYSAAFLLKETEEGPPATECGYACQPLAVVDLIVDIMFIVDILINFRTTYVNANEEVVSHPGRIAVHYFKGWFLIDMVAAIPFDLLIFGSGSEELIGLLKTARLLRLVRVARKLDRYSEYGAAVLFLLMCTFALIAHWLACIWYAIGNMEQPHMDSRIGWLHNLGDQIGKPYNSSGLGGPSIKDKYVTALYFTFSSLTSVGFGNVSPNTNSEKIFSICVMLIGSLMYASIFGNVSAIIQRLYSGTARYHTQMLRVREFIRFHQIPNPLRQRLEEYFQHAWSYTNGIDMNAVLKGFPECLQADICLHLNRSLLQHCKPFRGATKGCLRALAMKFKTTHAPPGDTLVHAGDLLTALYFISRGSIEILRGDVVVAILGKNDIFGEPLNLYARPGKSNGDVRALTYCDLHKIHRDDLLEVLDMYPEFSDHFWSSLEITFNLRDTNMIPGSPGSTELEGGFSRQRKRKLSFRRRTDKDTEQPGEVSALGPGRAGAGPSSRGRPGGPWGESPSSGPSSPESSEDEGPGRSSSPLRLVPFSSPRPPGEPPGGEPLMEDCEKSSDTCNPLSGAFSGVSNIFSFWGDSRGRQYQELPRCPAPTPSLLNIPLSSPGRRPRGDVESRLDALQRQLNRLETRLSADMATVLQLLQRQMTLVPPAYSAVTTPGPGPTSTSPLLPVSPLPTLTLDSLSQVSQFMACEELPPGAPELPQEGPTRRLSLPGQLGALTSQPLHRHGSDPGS

KCNQ4 [10] = target: T4, KCNQ4; test: Tl+ flux assay, KCNQ4; type: cell-based; conditions: versus KCNQ2, Tl+ flux assay

For Cc1cc(C)c(NC(=O)C2CC3CCC2C3)c(C)c1 (stereo not drawn) [compound 1, N-Mesitylbicyclo[2.2.1]heptane-2-carboxamide], the EC50 (Kir2.1) was greater than 10 µM, the “Fold selectivity (Tl+), Kir2.1” value (Kir2.1; versus KCNQ2, Tl+ flux assay) was greater than 27 fold and the concentration at 1 h ([1]; brain) was 476 nM. The concentration at 1 h ([1]; plasma) was 1260 nM, the EC50 (KCNQ5) was greater than 30 µM and the “Fold selectivity (Tl+), KCNQ5” value (KCNQ5; versus KCNQ2, Tl+ flux assay) was greater than 80 fold. The EC50 (KCNQ3) was greater than 30 µM, the “Fold selectivity (Tl+), KCNQ3” value (KCNQ3; versus KCNQ2, Tl+ flux assay) was greater than 80 fold and the “inhibition of radio ligand binding, panel of 68 GPCRs, ion channels and transporters” value [2] was no more than 50%. For the same molecule, the EC50 (KCNQ2/KCNQ3) was 0.37 µM, the “Fold selectivity (IW), KCNQ2/3” value (KCNQ2/KCNQ3; versus KCNQ2, IonWorks) was 1 fold and the IC50 (CYP1A2) was greater than 30 µM. For the same molecule, the “maximal increase in Tl+ influx, KCNQ2” value (KCNQ2 channels [3]) was 56%, the EC50 (KCNQ2 channels [3]; Tl+ EC50, KCNQ2, fluorescent Tl+ influx assay) was 0.359 µM and 0.36 µM and the “Fold selectivity (IW), KCNQ4” value (KCNQ4 [4]) was 1.4 fold. It also gave an EC50 (KCNQ1 [5]) greater than 30 µM, a selectivity ratio at 20 min (KCNQ1 [5]) greater than 80 and an EC50 (KCNQ1/KCNE1 [6]) greater than 30 µM. It also gave a selectivity ratio at 20 min (KCNQ1/KCNE1 [6]) greater than 80, an IC50 (CYP3A4) greater than 30 µM and an EC50 (KCNQ2 channels [7]) of 0.23 µM. It also gave an EC50 (KCNQ1/KCNE1 [8]) greater than 30 µM, a selectivity ratio at 3 min (KCNQ1/KCNE1 [8]; pH 7.4) greater than 80 and an IC50 (CYP2C9) greater than 30 µM. The IC50 (CYP2D6) was greater than 30 µM, the EC50 (KCNQ1 [9]) was greater than 30 µM and the selectivity ratio at 3 min (KCNQ1 [9]; pH 7.4) was greater than 80. For the same molecule, the EC50 (hERG) was greater than 10 µM, the selectivity ratio (hERG; human) was greater than 28 and the “Fold selectivity (Tl+), KCNQ4” value (KCNQ4 [10]) was 6.7 fold.
